In paper PMC3517057 (ChemMedChem, 2012):

How the values were obtained:
mGlu5 [1] = molecular target: T1, mGlu5 (Rattus norvegicus, UniProt P31424); assay: mGlu5 calcium mobilization assay; type: cell-based
[2] = Plasma and brain exposure after intraperitoneal dosing in mice; type: in vivo, male CD-1 mice; settings: 10 mg/kg i.p.
Procedure, shortened: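 Male CD-1 mice received 10 mg/kg i.p. as a microsuspension in 10% tween 80, with two mice per time point. Brain and plasma were sampled at 0.5, 1, 3 and 6 h post dose.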

[3] = Protein binding in mouse plasma; type: in vitro ADME; settings: rapid equilibrium dialysis
[4] = system: 68 primary molecular targets (GPCRs, kinases, ion channels); assay: Ricerca LeadProfilingScreen radioligand binding panel; settings: 10 µM
[5] = Binding to mouse brain homogenates; type: in vitro ADME; settings: rapid equilibrium dialysis
mice [6] = assay: Marble burying model of anxiety; type: in vivo; settings: for Inhibition of marble burying: 15 minute pretreatment; for Sedation: marble burying study, i.p., all dosing groups
Procedure, shortened: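 Mice were scored for burying glass marbles in deep bedding. Test compound or the MTEP positive control (15 mg/kg) was given i.p. in 10% tween 80 vehicle 15 min before testing. Testing ran from 15 to 45 min post dose, with n=12 per dosing group. Significance was P < 0.05 vs vehicle by Dunnett's test.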

[7] = Exposure following oral dosing in mice; type: in vivo
mGlu5 [8] = molecular target: T1, mGlu5; assay: Effect on glutamate CRC in rat cortical astrocytes; type: cell-based; settings: 300 nM, 1 µM, 30 µM 18k
[9] = Metabolic stability in mouse liver microsomes; type: in vitro ADME; settings: 1 µM, 15 min, 37 °C, NADPH
Procedure, shortened: (§1)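 Test compound at 1 µM was incubated with human or mouse liver microsomes in phosphate buffer with NADPH cofactor, for 15 min at 37 °C with shaking.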

C57Bl/6J mice [10] = assay: Operant sensation seeking; type: in vivo
adenosine A3 receptor = molecular target: T2, adenosine A3 receptor (Homo sapiens, UniProt P0DMS8); assay: Ricerca LeadProfilingScreen radioligand binding, adenosine A3 receptor; settings: 10 µM
T2 sequence (P0DMS8 1-318): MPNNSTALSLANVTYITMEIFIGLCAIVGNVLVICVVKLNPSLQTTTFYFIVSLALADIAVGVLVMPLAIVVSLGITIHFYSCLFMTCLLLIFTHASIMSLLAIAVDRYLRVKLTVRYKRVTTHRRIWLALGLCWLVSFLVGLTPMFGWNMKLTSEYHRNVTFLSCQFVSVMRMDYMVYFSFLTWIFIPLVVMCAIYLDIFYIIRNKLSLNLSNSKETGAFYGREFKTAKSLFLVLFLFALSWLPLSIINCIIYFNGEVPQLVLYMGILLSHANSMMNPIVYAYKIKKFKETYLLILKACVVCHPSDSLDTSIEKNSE
Procedure, shortened: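 The test compound was run at 10 µM in a commercial profiling panel of radioligand binding assays covering 68 primary molecular targets, including GPCRs, kinases and ion channels.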

[11] = Metabolic stability in human liver microsomes; type: in vitro ADME; settings: 1 µM, 15 min, 37 °C, NADPH
Procedure, shortened: as §1

rat mGlu5 = rat mGlu5 (Rattus norvegicus, UniProt P31424); assay: Glutamate-induced ERK1/2 phosphorylation in HEK293 cells expressing rat mGlu5; type: cell-based; settings: 10 nM to 1 µM 18k
mGlu1–4 and mGlu6–8 = assay: Selectivity against other mGlu receptors; type: cell-based; settings: 10 µM
mice [12] = settings: cited from earlier work
C57Bl/6J mice [13] = settings: low doses; cited from earlier work
[14] = mGlu5 calcium mobilization, average of at least three determinations

T1 sequence (P31424 21-1203): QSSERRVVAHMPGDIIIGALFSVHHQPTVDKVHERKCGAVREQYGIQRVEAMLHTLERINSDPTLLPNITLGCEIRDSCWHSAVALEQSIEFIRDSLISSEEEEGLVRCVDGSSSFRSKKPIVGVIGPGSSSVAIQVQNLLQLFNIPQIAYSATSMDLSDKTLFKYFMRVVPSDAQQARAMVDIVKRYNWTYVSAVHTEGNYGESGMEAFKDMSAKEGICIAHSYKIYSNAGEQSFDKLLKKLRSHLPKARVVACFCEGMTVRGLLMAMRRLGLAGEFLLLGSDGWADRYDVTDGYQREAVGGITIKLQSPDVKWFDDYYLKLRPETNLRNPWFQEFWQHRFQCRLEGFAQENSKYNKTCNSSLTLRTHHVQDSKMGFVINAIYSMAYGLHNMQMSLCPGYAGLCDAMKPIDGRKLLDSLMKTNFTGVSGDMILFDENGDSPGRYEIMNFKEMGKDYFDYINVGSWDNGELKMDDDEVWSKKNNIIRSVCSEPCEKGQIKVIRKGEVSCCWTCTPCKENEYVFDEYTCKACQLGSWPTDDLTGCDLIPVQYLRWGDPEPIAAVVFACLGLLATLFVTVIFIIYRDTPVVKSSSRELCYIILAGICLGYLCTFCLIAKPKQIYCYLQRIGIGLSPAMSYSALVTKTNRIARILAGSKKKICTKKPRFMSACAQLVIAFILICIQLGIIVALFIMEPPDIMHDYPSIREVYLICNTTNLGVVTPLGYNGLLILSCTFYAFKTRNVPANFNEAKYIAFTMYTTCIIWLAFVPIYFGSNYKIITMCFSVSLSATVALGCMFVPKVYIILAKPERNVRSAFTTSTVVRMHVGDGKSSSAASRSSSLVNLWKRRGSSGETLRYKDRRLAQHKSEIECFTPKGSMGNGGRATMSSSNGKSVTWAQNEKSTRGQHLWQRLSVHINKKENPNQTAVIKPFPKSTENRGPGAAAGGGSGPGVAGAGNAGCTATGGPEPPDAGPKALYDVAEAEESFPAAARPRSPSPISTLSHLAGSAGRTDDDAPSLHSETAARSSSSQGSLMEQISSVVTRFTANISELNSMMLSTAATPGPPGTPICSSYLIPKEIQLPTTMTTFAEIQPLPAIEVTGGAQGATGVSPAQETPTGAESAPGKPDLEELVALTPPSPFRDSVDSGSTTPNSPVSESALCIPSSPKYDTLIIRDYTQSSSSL
rat mGlu5, sequence (P31424 21-1203): as above

N#Cc1cnc(Nc2nc3ccccc3o2)nc1-c1cccs1 [18ee]
IC50 (mGlu5 [1]; [14]): > 10000 nM

COc1ccccc1-c1nc(Nc2nc3ccccc3o2)ncc1C#N [18g]
IC50 (mGlu5 [1]; [14]): 62 ± 10 nM

N#Cc1cnc(Nc2nc3ccccc3o2)nc1-c1ccc(F)cc1 [18k]
IC50 (mGlu5 [1]; [14]): 91 ± 22 nM
Brain AUC [2]: 1006 ng·h/g
Plasma AUC [2]: 224 ng·h/mL
Brain [ ] ([2]; 0.5 h): 136 ng/mL
Brain:Plasma ratio ([2]; 0.5 h): 4.3
Plasma [ ] ([2]; 0.5 h): 31.8 ng/mL
average brain concentration ([2]; 30 minutes): 0.41 µM
Brain [ ] ([2]; 1 h): 283 ng/mL
Brain:Plasma ratio ([2]; 1 h): 4.4
Plasma [ ] ([2]; 1 h): 64.7 ng/mL
brain concentration ([2]; 1 hour post dose): 850 nM
Brain [ ] ([2]; 3 h): 193 ng/mL
Brain:Plasma ratio ([2]; 3 h): 4.3
Plasma [ ] ([2]; 3 h): 45.4 ng/mL
Brain [ ] ([2]; 6 h): 68 ng/mL
Brain:Plasma ratio ([2]; 6 h): 7.4
Plasma [ ] ([2]; 6 h): 9.2 ng/mL
brain to plasma ratio ([2]; exposure ratio, to 1): more than 4
bound to mouse plasma [3]: 99.4%
Inhibition of radioligand binding in 68-target panel [4]: inhibition of more than 50% of radioligand binding was observed only in the adenosine A3 receptor assay
bound to mouse brain homogenates [5]: 99.5%
Inhibition of marble burying (mice [6]; 56.6 mg/kg i.p. (highest dose), P < 0.05 vs. vehicle): Significant inhibition of marble burying
Sedation (mice [6]): No sedation was observed
Exposure in plasma and brain [7]: no exposure above detectable limits in either plasma or brain
Effect on glutamate concentration response curve (mGlu5 [8]): induced a rightward shift in the glutamate concentration response curve (CRC) and reduced the maximal effect of glutamate
Stability in liver microsomes [9]: Enhanced stability relative to 13
Efficacy in OSS (C57Bl/6J mice [10]; both 30 and 56.6 mg/kg doses i.p., P < 0.05 vs. vehicle): significant efficacy
Progressive ratio responding for OSS stimuli (C57Bl/6J mice [10]; i.p., dose response): dose dependently reduced progressive ratio responding for OSS stimuli
Effect on responding for a food reinforcer (C57Bl/6J mice [10]; i.p., food control): no significant effects
inhibition of binding (adenosine A3 receptor): 73%
Stability in liver microsomes [11]: Enhanced stability relative to 13
Effect on ERK1/2 phosphorylation response to glutamate (rat mGlu5): blocked the effect of glutamate in a concentration dependent manner
Activity against other mGlu receptors (mGlu1–4 and mGlu6–8): no observable activity

N#Cc1cnc(Nc2nc3ccccc3o2)nc1-c1ccc(C(F)(F)F)cc1 [18m]
IC50 (mGlu5 [1]; [14]): > 30000 nM

CCOc1ccccc1-c1nc(Nc2nc3ccccc3o2)ncc1C#N [18r]
IC50 (mGlu5 [1]; [14]): 6580 ± 1670 nM

N#Cc1cnc(Nc2nc3ccccc3o2)nc1-c1ccc(F)c(F)c1 [18t]
IC50 (mGlu5 [1]; [14]): 2580 ± 1170 nM

N#Cc1cnc(Nc2nc3ccccc3o2)nc1-c1ccc(Cl)cc1F [18y]
IC50 (mGlu5 [1]; [14]): 375 ± 90 nM

COc1cc(F)ccc1-c1nc(Nc2nc3ccccc3o2)ncc1C#N [18z]
IC50 (mGlu5 [1]; [14]): 217 ± 10 nM

Cc1cccc(C#Cc2ccccc2)n1 [MPEP]
Efficacy in marble burying model (mice [12]): effective

Cc1nc(C#Cc2cccnc2)cs1 [MTEP, reference compound]
Inhibition of marble burying (mice [6]; 15 mg/kg i.p., positive control): Robust inhibition of marble burying
Sedation (mice [6]): No sedation was observed

OCCN1CCN(CC/C=C2/c3ccccc3Sc3ccc(C(F)(F)F)cc32)CC1 [cis-flupenthixol]
Responding for OSS stimuli (C57Bl/6J mice [13]): increased responding for OSS stimuli

N#Cc1cnc(Nc2nc3ccccc3o2)nc1-c1ccccc1 [compound 13]
IC50 (mGlu5 [1]; [14]): 89 ± 32 nM
IC50 (mGlu5 [1]; original batch of virtual screen hit (ChemDiv), 10-point CRC): 75 nM

CN1CC(=O)NC1=NC(=O)Nc1cccc(Cl)c1 [fenobam]
Efficacy in marble burying model (mice [12]): effective
